In the EternaBench riboswitch data:

System: MS2 coat protein
Assay: apparent Kd, MS2 coat protein; higher = weaker binding; RNA-MaP array; FMN 200 µM where present
In short: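 The apparent Kd is the median of filtered binding-curve fits, one per cluster, to green signal normalised to red-channel RNA signal and control-cluster median Fmax. The clusters were on Illumina sequencing chips, and stalled E. coli RNA polymerase had transcribed the designs on them. Titration used SNAP-549-labelled MS2 coat protein from 0.7 or 1.5 nM, doubling to 3 µM, without and then with constant ligand, in 100 mM Tris-HCl pH 7.5, 80 mM KCl, 4 mM MgCl2, BSA, DTT, yeast tRNA and Tween-20.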

[1] = designed as: ON switch for flavin mononucleotide, no ligand
[2] = ligand present: flavin mononucleotide, designed as: ON switch for flavin mononucleotide
[3] = designed as: OFF switch for flavin mononucleotide, no ligand
[4] = ligand present: flavin mononucleotide, designed as: OFF switch for flavin mononucleotide

Sequence	apparent Kd [1] [nM]	apparent Kd [2] [nM]	apparent Kd [3] [nM]	apparent Kd [4] [nM]
AAAGUACAUGAGGAUCACCCAUGUCCCAAUGAAUAAGGAUAUACGAAAAUAAAAUAAAAUGUAGAAGGUAUAAUAG	31.6	27.2	–	–
AUUAUUGACAUAGGAUAUUGUUACAUGAGGAUCACCCAUGUUAUUUGGGAACUAGGAAUAUUUUACAAGAAGGAUGUUGUUAAA	91	79.3	–	–
UGAUAGGACAGAGGAUAUGCGUGCUGGUGAUACUAGCAAAGUAUCGUGACAUGAGGAUCACCCAUGUAGAAGGCUGUCCUAUCU	–	–	28	68.4
GUGCUCGUGUAAGGAUAUGCAGCCGUUUCGGCUGCAGAAGGUACUAUAAUACAUGAGGAUCACCCAUGUCUCUAUAGUUUGGUG	27.4	33.1	–	–
UAUUUAAUCAUAGGAUAUAGUGUGAAAUUUGGACUAGAAGGAUGUAACAUGAGGAUCACCCAUGUGGUAAGUGGGACACAUUGA	107	130	–	–
AAUAUAAAGAGCUGGACCUUAAUAACAUGAGGAUCACCCAUGUAGGAUAUCAGCACGAUAAGUGCUGAGAAGGACAUCCAGCUC	–	–	14.4	15.1
CUCAAGUGAGGAUAUCAGUAGUAAAAAAAUAAAAUUACUACUGAGAAGGCACAUGAGGAUCACCCAUGUGACUU	–	–	26.5	23.5
GAUGUAUUCGUAGGAUAUCCGUCGCCACCGUGUGGAGAAGGACGAACAUGAGGAUCACCCAUGUAUCAUGGUGUAGACGCUUUC	–	–	63.6	70.9
AUUUAUGGCCAGAAGGACAUGAGGAUCACCCAUGUAGGAUAUGGACGAUUUUACUCGGCGGUUCGUUUAGGAAGCACCGGCGGU	8.58	5.91	–	–
GCUACGCCUGACAUGAGGAUCACCCAUGUUAGAUUGUUAUGUCAGGAUAUUGUCUAGAAACUAGACAAGAAGGGAUGUGUAGCU	728	66.5	–	–
GCCUUACCGGUCAGGAUAUACAUUUGUUACUCCUUGUAGAAGGGACAUGAGGAUCACCCAUGUACAUUACAUUC	–	–	19.4	20.4
UGUCGGAGCAGAGGAUAUUACAUGAGGAUCACCCAUGUAUGAACCAAUAGCUUGAAACAGCAAUGUAAGAAGGCUGCUCCGACA	–	–	7.66	84.2
AUCAGCUCGUCAGGAUAUACGUCACUGCGUCAGCAGUGUGGUACGAUCACAUGAGGAUCACCCAUGUAGAAGGGACGAGCUGAU	–	–	12.7	215
UUACUAUUGGAGAAGGCUCGAUAAUAUAUAAUGGGAGGAUAUCCAACAUGAGGAUCACCCAUGUUUCACCCAUAUGAGGAUCAC	–	–	12.6	13.2
UAUAUAUAGUAAGGAUAUGUAUUUAUUUAAUAAACAGAAGGUACUGACAUGAGGAUCACCCAUGUUUUAGUGUGGGCAUGUAGA	–	–	79.7	149
GGCUCAUUUACAUUAAUGUGCUGACAGGAUAUCCACGGCGGUUCCUACAUGAGGAUCACCCAUGUGGAGAAGGGUCGCUAAUGG	–	–	12.4	18.9
GAGUGACAUGAGGAUCACCCAUGUGAGGAUAUCGGACGGACCAAAUUAACAACAAACGCGAGAAGGCACAUCGG	–	–	76.4	79.5
UCAUAUUUACAAGGAUAUCAAUAUAAUAUAAUACCAACAUGAGGAUCACCCAUGUAUUAGCGUAAUGAGAAGGUGUAUUGUCGG	51.2	41.4	–	–
GCAUAGGACAGAGGAUAUACGUGCUAGAGAUACUAGCAAAAUUUCCUCACAUGAGGAUCACCCAUGUAGAAGGCUGUCCUAUCG	–	–	17.6	422
CCAGGCUUCGAGAAGGACAUGAGGAUCACCCAUGUGCGUGUGAAGCAGCCGUGAGGCUGCAUCAUGUAGGAUAUCGGAGUCUGC	–	–	77.2	538
GAUGAUCGGUGAGGAUAUUUUAUAACGUUUUUGAAAGAAGGCACUGACAUGAGGAUCACCCAUGUGAGUCCUCAUCUUGAAAUA	–	–	18	35.6
GUAGCUAUCGGAGGAUAUUCAUACCGGAAACGGACAUGAGGAUCACCCAUGUGGCGAAAGUCUUGGGAGAAGGCCGAUAGCUAC	75.5	6.28	–	–
UUUUAUUAGUAGAAGGACGGAGAGUAUGUAGUCGUAGGAUAUACAUAAGACAUGAGGAUCACCCAUGUGUGUAUUUUGGGUAUG	–	–	15.7	13.2
UGAUACUAAGAGAAGGUUCAAACUACAUAUUGCAUACAUGAGGAUCACCCAUGUUGGUGAAUAAGAAAGGAUAUUUUACUGUAU	–	–	46.3	34.3
CGGGUCUGAGGAUAUCCAUCUUCAUACAUGAGGAUCACCCAUGUUUACCUUUGGGUUUCUGGAGAAGGCAGUUUUC	–	–	48.3	73
AAACAUGUCCGAGGAUAUCUGGAAACAUUUUCAAGAGAAGGCGGACAUGAGGAUCACCCAUGUCUCUCCUCAUCAACUAUAAAU	–	–	8.24	60.6
GAGGCCCAAACAUGAGGAUCACCCAUGUGUUUAGUCCUCACAUAGGAUAUCCACACGAGAAGUGUGGAGAAGGAUGAGGGCGUC	–	–	49	101
GUACUGUAGUGAGGAUAUACGAGUACGAUAGUACGGCGAUCCAUAUAUACAUGAGGAUCACCCAUGUAGAAGGCACUUCAGUAC	–	–	8.66	109

Sequence	apparent Kd [1] [nM]	apparent Kd [2] [nM]	apparent Kd [3] [nM]	apparent Kd [4] [nM]
GUGAGGUCAGGAUAUGCAUGGCGGGACUUGCGUCGUGGCGUGCAGAAGGGACAUGAGGAUCACCCAUGUGGAGC	–	–	81.6	194
AACAUGUCAGGAUAUGUGACAUGGCUCUUCGGAGCAAGAUCACAGAAGGGACAUGAGGAUCACCCAUGUCGAUC	–	–	38.7	156
ACGUUUUUUGAGGAUAUGCGACGUUCCUUCGUCGUAGAAGGCGAUACAUGAGGAUCACCCAUGUUUAUGGGCAU	–	–	119	137
CGCUGUCUCGCAGGAUAUGCAUUGGAUUACAAUGCAGAAGGGCGAUUACAUGAGGAUCACCCAUGUGUUGACAGUGAAGAAGAG	114	21.6	–	–
AAUUGACACGUAGGAUAUCGAACUAUUUUAACACGAGAAGGACGUACAUGAGGAUCACCCAUGUUUAAUGGAGUAGAUAAGUUG	–	–	154	290
ACAACAAAGUGAGGAUAUACAUAAUUCAUAACUGUAGAAGGCACAAACCUCAAUACAUGAGGAUCACCCAUGUUAUAUAUCUAA	–	–	34.8	38.5
ACUAUACGAGGAUAUGCUGUCAGUACUCCGGAGUUAGUUUGACAUGAGGAUCACCCAUGUAGAAGGCGUUUACU	–	–	40	30.3
GGAGCCGACACUGAGGAUAUUCAUAUUAAAACAUGAGGAUCACCCAUGUAGGCCAGAAGGCCUUGGGAGAAGGCAGGCCGGCUCG	377	26.5	–	–
AAAACUGGAGGAUAUACAUGAGGAUCACCCAUGUGUGGAUGAGCUGUGUCGGCGUCACGUAGAAGGCCACAAAA	–	–	40.5	47.5
CGAUGACACAGUCAUCCAAUACGAACAUGAGGAUCACCCAUGUAGGAUAUGCUACUCAAAGAGUAGCAGAAGGACAUGUGCCUU	–	–	38.4	159
AUCCGACAUGAGGAUCACCCAUGUCAGGAUAUGGACUGACAUCGAAAGGAUGGAAGAACCAGAAGGGACUGGGC	–	–	28.2	48.5
CCUCCAUCAUGAGGAUAUGGCACCUUAUUGGUGCCAGAAGGCAUGUCUUUUGACAUGAGGAUCACCCAUGUAAUAAAUUGGAGG	1280	127	–	–
AUAUAUAGUGUGAGGAUAUGCUGGUCCUUGGAUCAGCAGAAGGCACAUGAGGAUCACCCAUGUAGUUUAUUUUU	–	–	24.5	102
UUUAUAUUCAGAGGAUAUUAAUGUUGUAUAAUAUAAGAAGGCUGUUUGUUUUGUAAAGUUAUUAUACAUGAGGAUCACCCAUGU	20.6	16.9	–	–
GCGGCUAAUGCAGGAUAUCGGCACGUGUAGUGCCGAGAAGGGCACAUGAGGAUCACCCAUGUGAUCAAUCAAUGUUAAUGCCGC	–	–	8.86	44.2
UUUUAGUGAGGAUAUGUGGCUUCGAUCGUGAGAUCGAGGCUACAGAAGGCACAUGAGGAUCACCCAUGUUCCUU	–	–	14.5	46.8
AUUGUUGUUGUGAGGAUAUCGUUGAUUUUUUGAAACGAGAAGGCACAUGAGGAUCACCCAUGUUAGUUGUUGGU	–	–	96.4	311
CCGGAAUAGCAGGAUAUAGGAGUCGAUAGACACCUAGAAGGGCUGACAUGAGGAUCACCCAUGUGUCCUACCGG	–	–	81.2	50.8
GAAAAACAUGAGGAUCACCCAUGUAAAAAAAUGGGAGGAUAUACAAAGACGAAAGUCAAAGUAGAAGGCCUGAAAG	54.9	20.7	–	–
AUCAGCUCGUGAGGAUAUACAUGAUAGAUCGAUUAAUUAAUUAAUUUAACAUGAGGAUCACCCAUGUAGAAGGUACGAGCUGAU	–	–	52.3	50.5
ACGGCAAUCACAGGAUAUGGUUACAUGAGGAUCACCCAUGUCAAGGGUCUAAUUAGGUAUAACUACCAGAAGGGUGAAGGCCUA	–	–	74.4	105
CGCGAUGCGGUUGGCCCUGGGCGAGAGGAUAUGGGCAGCAGGACAUGAGGAUCACCCAUGUUCUCUCAGAAGGCUCGAGCAGGC	247	24.5	–	–
CAGUACUGAGGAUAUACAUGAGGAUCACCCAUGUGUCCCAGCUAGGAAACUAGCAAAAGUAGAAGGCAGUACUG	–	–	23.6	538
AUUUAAAAGCAGAAGGGCAAGGUGGAUCCCUCACAUGAGGAUCACCCAUGUCUAGGCUUUACCGUGCAGGAUAUGCAAGUAAUA	26	58.5	–	–
UAAACGUUCUAGAAGGUGCUAGCGAUAAGCUAGCAAGGAUAUAGACAUGAGGAUCACCCAUGUCUUUGUGACAUCGACAUACUU	–	–	9.03	12.1
CGCUGUCACGCAGGAUAUGCAUUGGAUUACAAUGCAGAAGGGCGAUUACAUGAGGAUCACCCAUGUGUUGACAGUGAAGAAGAG	1240	80.6	–	–
UGGGAUGGCUAGAAGGCUCCGUAAACUACAGGGAGAGGAUAUGGCACAUGAGGAUCACCCAUGUGUACCUGUAGGUGAUCCACA	–	–	19	90.8
